In paper PMC5495021 (Leukemia & lymphoma, 2015):
“Also recorded” adds a separate entry of the source. Read-outs that look alike come from different tables or passages of the source.

Columns and labels:
[1] = Plasma pharmacokinetics of SAR103168 in phase I patients; assay type: in vivo, human
[2] = test system: refractory/relapsed acute leukemias or high-risk myelodysplastic syndromes; test: Anti-leukemic efficacy; assay type: in vivo, human
Summary of the method: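 Adults with refractory/relapsed acute leukemia, accelerated/blast-phase CML, or high-risk MDS received IV infusion daily for 5 days per course, starting at 1.2 mg/m2/day with dose escalation. Response was graded by IWG criteria (acute leukemia/MDS) or European LeukemiaNet definitions (CML). Marrow aspirate/biopsy at baseline, course 2 Day 11–14, every 2 courses, and end of study. Descriptive statistics.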

[3] = Protein binding; assay type: in vitro ADME, human; settings: no saturation over a clinically relevant concentration range
[4] = target: CYP2D6 (Homo sapiens, UniProt P10635); test: Contribution of CYP enzymes to metabolism; assay type: in vitro ADME
[5] = human, in vivo
[6] = test system: xenograft models; settings: cited from earlier work
[7] = cited from earlier work
[8] = test system: Src kinase family; settings: preclinical; cited from earlier work
[9] = test system: BCR-Abl kinase; settings: preclinical; cited from earlier work
[10] = test system: vascular endothelial growth factor receptor type 1 (VEGFR1); settings: preclinical; cited from earlier work
[11] = test system: vascular endothelial growth factor receptor type 2 (VEGFR2); settings: preclinical; cited from earlier work
[12] = test system: Tie2; settings: preclinical; cited from earlier work
[13] = test system: platelet-derived growth factor receptor (PDGFR); settings: preclinical; cited from earlier work
[14] = test system: fibroblast growth factor receptor (FGFR); settings: preclinical; cited from earlier work
[15] = test system: epidermal growth factor receptor (EGFR); settings: preclinical; cited from earlier work
[16] = test system: acute and chronic myeloid leukemic cells; settings: inhibition of proliferation and induction of apoptosis; cited from earlier work
[17] = test system: leukemic progenitor cells from 29 patients with AML; settings: including poor-prognosis chromosome abnormalities; cited from earlier work
[18] = test system: human AML leukemic cells; settings: animals implanted with human AML leukemic cells; cited from earlier work
[19] = preclinical toxicology studies; cited from earlier work
[20] = Safety / adverse events and DLT in phase I dose escalation study
[21] = mice at active doses (16.7 mg/kg IV or 2 × 40 mg/kg PO)

CYP2D6, sequence (P10635 whole entry): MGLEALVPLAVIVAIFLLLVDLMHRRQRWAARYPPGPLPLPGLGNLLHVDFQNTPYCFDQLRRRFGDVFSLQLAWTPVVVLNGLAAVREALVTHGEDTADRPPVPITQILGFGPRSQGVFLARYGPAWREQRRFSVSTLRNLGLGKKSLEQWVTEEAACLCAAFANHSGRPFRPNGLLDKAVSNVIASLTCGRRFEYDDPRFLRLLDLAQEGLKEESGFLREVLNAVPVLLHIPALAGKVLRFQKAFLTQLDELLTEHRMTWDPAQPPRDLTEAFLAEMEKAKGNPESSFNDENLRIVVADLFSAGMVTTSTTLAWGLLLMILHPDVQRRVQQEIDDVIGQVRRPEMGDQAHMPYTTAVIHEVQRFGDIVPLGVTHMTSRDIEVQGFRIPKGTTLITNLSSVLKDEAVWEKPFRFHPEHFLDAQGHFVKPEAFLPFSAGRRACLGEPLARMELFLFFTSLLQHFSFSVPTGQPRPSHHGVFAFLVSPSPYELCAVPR

CC(C)(C)NC(=O)Nc1nc2nc(Nc3ccc4nsnc4c3)ncc2cc1-c1c(Cl)cccc1Cl [SAR103168, 1-[2-(2,1,3-benzothiadiazol-5-ylamino)-6-(2,6-dicholophenyl)-pyridol[2,3-d]pyrimidin-7-yl]-3′-tert-butylurea]
time by which mean plasma concentrations were below the limit of detection ([1]; all dose groups): ≤ 24 h | tlast ([1]; generally, over the dose range 1.2 to 14.4 mg/m2): ≤ 7 h | accumulation in exposures (Cmax or AUClast) upon multiple daily dosings ([1]; human, in vivo): limited accumulation | patient exposure (AUC) ([1]; human, in vivo, 14.4 mg/m2): ~ 1000 ng/h/mL | patient exposure (Cmax) ([1]; human, in vivo, 14.4 mg/m2): ~ 500 ng/mL | transient decrease in peripheral blasts ([2]; efficacy population): One patient | clinical benefit ([2]; within the tested dose range): did not demonstrate a clear clinical benefit | Human protein binding [3]: > 99.3% | contribution of CYP2D6 to the compound's metabolism [4]: ~ 20% | maximum tolerated dose (MTD) [5]: prior to reaching the MTD | active dose in various tumor models ([6]; IV, in mice): 16.7 mg/kg | putative, partially active dose level ([6]; based on the preclinical data, human-equivalent of 10 mg/kg in mouse): ~ 30 mg/m^2 | putative, partially active dose level ([6]; in mouse, preclinical data): 10 mg/kg | AUCs achieved in animal models [7, 21]: ≥ 16000 ng/h/mL | Cmax achieved in animal models [7, 21]: ≥ 3600 ng/mL | exposures (AUCs) which demonstrated in vivo activity in xenograft models ([7]; xenograft models): 16000 ng/h/mL | activity against the Src kinase family [8]: Nanomolar activity | activity against the BCR-Abl kinase [9]: Nanomolar activity | activity against VEGFR1 [10]: Nanomolar activity | activity against VEGFR2 [11]: Nanomolar activity | activity against Tie2 [12]: Nanomolar activity | activity against PDGFR [13]: Nanomolar activity | activity against FGFR [14]: Nanomolar activity | activity against EGFR [15]: Nanomolar activity | IC50 of anti-leukemic effects [16]: nanomolar | AML patient samples sensitive to the agent [17]: over 85% | effect of administration on tumors [18]: tumor regression | toxicity profile [19]: favorable toxicity profile | discontinuation of study treatment due to adverse events ([20]; 29 treated patients): 10.3% | SAE Preferred Term ([20]; planned dose level 1.2 mg/m^2, Relationship to Study Drug: No): Multi-organ failure; also recorded: Bacteremia; also recorded: Pneumonia fungal; also recorded: Febrile neutropenia | SAE Preferred Term ([20]; planned dose level 1.2 mg/m^2, Relationship to Study Drug: Yes): Echocardiogram abnormal | SAE Preferred Term ([20]; planned dose level 1.7 mg/m^2, Relationship to Study Drug: No): Deep vein thrombosis; also recorded: Febrile neutropenia; also recorded: Staphylococcal sepsis; also recorded: Disease progression; also recorded: Pulmonary embolism | SAE Preferred Term ([20]; planned dose level 2.4 mg/m^2, Relationship to Study Drug: No): Perirectal abscess; also recorded: Febrile neutropenia; also recorded: Anemia; also recorded: Disease progression; also recorded: Septic shock | SAE Preferred Term ([20]; planned dose level 4.8 mg/m^2, Relationship to Study Drug: No): Bone pain; also recorded: Febrile neutropenia; also recorded: Disease progression | SAE Preferred Term ([20]; planned dose level 9.6 mg/m^2, Relationship to Study Drug: No): Pneumonia; also recorded: Bacteremia; also recorded: Asthenia | SAE Preferred Term ([20]; planned dose level 14.4 mg/m^2, Relationship to Study Drug: No): Disease progression; also recorded: Sinusitis fungal; also recorded: Sepsis
